Test results published in ChEMBL document CHEMBL5303300, “EUbOPEN Chemogenomics Library - Multiplex” (2023).
“And” between values parts separate entries of the source, which are not always exact repeats. Equal values may be shown once.

Test system: HEK-293T
Assay: Multiplex assay against HEK293T
Format: toxicity, cell-based
Conditions: human, number of replicates 2
In short: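 Cells stained live at seeding with Hoechst33342, BioTracker Green Microtubule Cytoskeleton Dye, MitoTracker Red and Annexin V Alexa Fluor 680 were imaged on a CQ1 microscope at 37°C and 5% CO2 after compound addition. Their classification by CellPathfinder machine-learning gating ran from Hoechst high-intensity objects versus normal cells, to healthy, pyknosed or fragmented nuclei among normal cells, to mitotic or apoptotic among pyknosed cells. Tubulin, mitochondrial-mass and membrane-permeability phenotypes are per cents of healthy-nucleus cells.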

[1] = 12 h, 10 µM, compound concentration 10 uM
[2] = 24 h, 10 µM, compound concentration 10 uM
[3] = 48 h, 10 µM, compound concentration 10 uM
[4] = 12 h, 1 µM, compound concentration 1 uM
[5] = 24 h, 1 µM, compound concentration 1 uM
[6] = 48 h, 1 µM, compound concentration 1 uM

CN[C@@H]1C[C@H]2O[C@@](C)([C@@H]1OC)n1c3ccccc3c3c4c(c5c6ccccc6n2c5c31)C(=O)NC4 [STAUROSPORINE]
Population Apoptotic (%) [1]: 56% and 55% and 68% and 63% | Population Fragmented Nuclei (%) [1]: 20% and 14% and 21% | Population Healthy Nuclei (%) [1]: 37% and 34% and 23% and 29% | Population Hoechst High Intensity Objects (%) [1]: 7% and 8% and 5% | Population Membrane Permeable-Phenotype (%) [1]: 11% and 12% and 7% | Population Mitochondria Different-Phenotype (%) [1]: 46% and 52% and 60% and 51% | Population Mitotic Cells (%) [1]: 43% and 44% and 31% and 36% | Population Normal (%) [1]: 92% and 91% and 94% | Population Pyknosed Nuclei (%) [1]: 41% and 51% and 55% and 50% | Population Tubulin-Different-Phenotype (%) [1]: 72% and 77% and 76% | Population Apoptotic (%) [2]: 85% and 83% and 86% | Population Fragmented Nuclei (%) [2]: 16% and 13% | Population Healthy Nuclei (%) [2]: 17% and 22% and 23% and 18% | Population Hoechst High Intensity Objects (%) [2]: 12% and 8% and 10% and 7% | Population Membrane Permeable-Phenotype (%) [2]: 10% and 7% and 6% | Population Mitochondria Different-Phenotype (%) [2]: 45% and 63% and 62% | Population Mitotic Cells (%) [2]: 14% and 16% and 13% | Population Normal (%) [2]: 87% and 91% and 89% and 92% | Population Pyknosed Nuclei (%) [2]: 66% and 64% and 63% and 65% | Population Tubulin-Different-Phenotype (%) [2]: 58% and 59% and 76% and 79% | Population Apoptotic (%) [3]: 90% and 89% and 87% and 81% | Population Fragmented Nuclei (%) [3]: 13% and 11% and 10% | Population Healthy Nuclei (%) [3]: 23% and 17% and 22% and 20% | Population Hoechst High Intensity Objects (%) [3]: 14% and 9% and 11% | Population Membrane Permeable-Phenotype (%) [3]: 11% and 6% and 5% | Population Mitochondria Different-Phenotype (%) [3]: 47% and 62% and 64% and 65% | Population Mitotic Cells (%) [3]: 9% and 10% and 12% and 18% | Population Normal (%) [3]: 85% and 90% and 88% | Population Pyknosed Nuclei (%) [3]: 63% and 71% and 66% | Population Tubulin-Different-Phenotype (%) [3]: 59% and 72% and 68% and 75%

CN(C)CC#Cc1ccc2[nH]c3c(c2c1)-c1nc(N)ncc1CCC3
Population Apoptotic (%) [4]: 52% | Population Fragmented Nuclei (%) [4]: 2% and 4% | Population Healthy Nuclei (%) [4]: 81% and 82% | Population Hoechst High Intensity Objects (%) [4]: 11% and 14% | Population Membrane Permeable-Phenotype (%) [4]: 8% | Population Mitochondria Different-Phenotype (%) [4]: 31% and 24% | Population Mitotic Cells (%) [4]: 47% | Population Normal (%) [4]: 89% and 85% | Population Pyknosed Nuclei (%) [4]: 16% and 12% | Population Tubulin-Different-Phenotype (%) [4]: 96% | Total Cell Count [4]: 491 and 406 | Population Apoptotic (%) [1]: 52% and 44% | Population Fragmented Nuclei (%) [1]: 3% | Population Healthy Nuclei (%) [1]: 73% | Population Hoechst High Intensity Objects (%) [1]: 12% | Population Membrane Permeable-Phenotype (%) [1]: 5% and 4% | Population Mitochondria Different-Phenotype (%) [1]: 28% and 23% | Population Mitotic Cells (%) [1]: 47% and 55% | Population Normal (%) [1]: 87% | Population Pyknosed Nuclei (%) [1]: 22% and 23% | Population Tubulin-Different-Phenotype (%) [1]: 93% and 96% | Total Cell Count [1]: 350 and 360 | Population Apoptotic (%) [5]: 50% and 63% | Population Fragmented Nuclei (%) [5]: 6% and 8% | Population Healthy Nuclei (%) [5]: 83% and 80% | Population Hoechst High Intensity Objects (%) [5]: 11% | Population Membrane Permeable-Phenotype (%) [5]: 14% and 19% | Population Mitochondria Different-Phenotype (%) [5]: 11% and 8% | Population Mitotic Cells (%) [5]: 49% and 36% | Population Normal (%) [5]: 88% | Population Pyknosed Nuclei (%) [5]: 9% and 11% | Population Tubulin-Different-Phenotype (%) [5]: 97% and 95% | Total Cell Count [5]: 646 and 621 | Population Apoptotic (%) [2]: 50% and 55% | Population Fragmented Nuclei (%) [2]: 3% and 5% | Population Healthy Nuclei (%) [2]: 75% and 77% | Population Hoechst High Intensity Objects (%) [2]: 16% and 11% | Population Membrane Permeable-Phenotype (%) [2]: 8% and 5% | Population Mitochondria Different-Phenotype (%) [2]: 12% and 9% | Population Mitotic Cells (%) [2]: 50% and 44% | Population Normal (%) [2]: 83% and 88% | Population Pyknosed Nuclei (%) [2]: 20% and 16% | Population Tubulin-Different-Phenotype (%) [2]: 88% and 94% | Total Cell Count [2]: 381 and 452 | Population Apoptotic (%) [6]: 54% and 48% | Population Fragmented Nuclei (%) [6]: 17% | Population Healthy Nuclei (%) [6]: 78% and 77% | Population Hoechst High Intensity Objects (%) [6]: 13% and 9% | Population Membrane Permeable-Phenotype (%) [6]: 34% and 42% | Population Mitochondria Different-Phenotype (%) [6]: 0% | Population Mitotic Cells (%) [6]: 45% and 51% | Population Normal (%) [6]: 86% and 90% | Population Pyknosed Nuclei (%) [6]: 4% | Population Tubulin-Different-Phenotype (%) [6]: 85% and 83% | Total Cell Count [6]: 1491 and 1520 | Population Apoptotic (%) [3]: 47% and 50% | Population Fragmented Nuclei (%) [3]: 8% and 6% | Population Healthy Nuclei (%) [3]: 71% and 79% | Population Hoechst High Intensity Objects (%) [3]: 20% and 18% | Population Membrane Permeable-Phenotype (%) [3]: 9% and 11% | Population Mitochondria Different-Phenotype (%) [3]: 1% and 0% | Population Mitotic Cells (%) [3]: 52% and 49% | Population Normal (%) [3]: 79% and 81% | Population Pyknosed Nuclei (%) [3]: 19% and 13% | Population Tubulin-Different-Phenotype (%) [3]: 93% and 90% | Total Cell Count [3]: 505 and 520

CNC(=O)c1c(F)cccc1Nc1nc(Nc2cc3c(cc2OC)CCN3C(=O)CN(C)C)nc2[nH]ccc12
Population Apoptotic (%) [4]: 62% and 55% | Population Fragmented Nuclei (%) [4]: 4% and 2% | Population Healthy Nuclei (%) [4]: 82% and 86% | Population Hoechst High Intensity Objects (%) [4]: 12% | Population Membrane Permeable-Phenotype (%) [4]: 1% and 0% | Population Mitochondria Different-Phenotype (%) [4]: 46% and 51% | Population Mitotic Cells (%) [4]: 37% and 44% | Population Normal (%) [4]: 87% | Population Pyknosed Nuclei (%) [4]: 13% and 10% | Population Tubulin-Different-Phenotype (%) [4]: 81% and 83% | Total Cell Count [4]: 326 and 308 | Population Apoptotic (%) [1]: 45% and 56% | Population Fragmented Nuclei (%) [1]: 7% | Population Healthy Nuclei (%) [1]: 75% and 73% | Population Hoechst High Intensity Objects (%) [1]: 44% and 47% | Population Membrane Permeable-Phenotype (%) [1]: 4% and 2% | Population Mitochondria Different-Phenotype (%) [1]: 66% and 59% | Population Mitotic Cells (%) [1]: 54% and 44% | Population Normal (%) [1]: 55% and 52% | Population Pyknosed Nuclei (%) [1]: 17% and 19% | Population Tubulin-Different-Phenotype (%) [1]: 94% and 93% | Total Cell Count [1]: 246 and 244 | Population Apoptotic (%) [5]: 40% and 83% | Population Fragmented Nuclei (%) [5]: 9% and 7% | Population Healthy Nuclei (%) [5]: 84% and 88% | Population Hoechst High Intensity Objects (%) [5]: 12% and 9% | Population Membrane Permeable-Phenotype (%) [5]: 0% | Population Mitochondria Different-Phenotype (%) [5]: 34% and 30% | Population Normal (%) [5]: 87% and 90% | Population Pyknosed Nuclei (%) [5]: 5% and 4% | Population Tubulin-Different-Phenotype (%) [5]: 81% and 79% | Total Cell Count [5]: 390 and 332 | Population Apoptotic (%) [2]: 37% and 38% | Population Fragmented Nuclei (%) [2]: 6% | Population Healthy Nuclei (%) [2]: 79% and 80% | Population Hoechst High Intensity Objects (%) [2]: 37% and 45% | Population Membrane Permeable-Phenotype (%) [2]: 8% and 4% | Population Mitochondria Different-Phenotype (%) [2]: 45% and 40% | Population Mitotic Cells (%) [2]: 62% and 61% | Population Normal (%) [2]: 62% and 54% | Population Pyknosed Nuclei (%) [2]: 14% and 12% | Population Tubulin-Different-Phenotype (%) [2]: 93% and 94% | Total Cell Count [2]: 266 and 259 | Population Apoptotic (%) [6]: 25% and 66% | Population Fragmented Nuclei (%) [6]: 16% and 11% | Population Healthy Nuclei (%) [6]: 80% and 86% | Population Hoechst High Intensity Objects (%) [6]: 21% and 30% | Population Membrane Permeable-Phenotype (%) [6]: 1% | Population Mitochondria Different-Phenotype (%) [6]: 4% and 8% | Population Mitotic Cells (%) [6]: 75% and 33% | Population Normal (%) [6]: 78% and 69% | Population Pyknosed Nuclei (%) [6]: 2% and 1% | Population Tubulin-Different-Phenotype (%) [6]: 63% and 69% | Total Cell Count [6]: 741 and 531 | Population Apoptotic (%) [3]: 57% and 71% | Population Fragmented Nuclei (%) [3]: 9% | Population Healthy Nuclei (%) [3]: 80% and 77% | Population Hoechst High Intensity Objects (%) [3]: 29% and 35% | Population Membrane Permeable-Phenotype (%) [3]: 5% and 7% | Population Mitochondria Different-Phenotype (%) [3]: 18% and 11% | Population Mitotic Cells (%) [3]: 42% and 28% | Population Normal (%) [3]: 70% and 64% | Population Pyknosed Nuclei (%) [3]: 9% and 13% | Population Tubulin-Different-Phenotype (%) [3]: 87% | Total Cell Count [3]: 402 and 414

CS(=O)(=O)c1ccc(NC(=O)c2cccc(COc3ccc(Br)cc3CNCCO)c2)c(Cl)c1.O=CO
Population Healthy Nuclei (%) [4]: 83% | Population Mitotic Cells (%) [4]: 47% and 41% | Population Pyknosed Nuclei (%) [4]: 14% | Total Cell Count [4]: 651 and 549 | Population Healthy Nuclei (%) [1]: 84% and 82% | Population Mitotic Cells (%) [1]: 37% and 33% | Total Cell Count [1]: 462 | Population Healthy Nuclei (%) [5]: 85% and 84% | Population Mitotic Cells (%) [5]: 46% | Population Pyknosed Nuclei (%) [5]: 8% and 10% | Total Cell Count [5]: 981 and 842 | Population Healthy Nuclei (%) [2]: 82% and 80% | Population Mitotic Cells (%) [2]: 33% and 32% | Population Pyknosed Nuclei (%) [2]: 16% | Total Cell Count [2]: 436 and 479 | Population Healthy Nuclei (%) [6]: 84% and 85% | Population Mitotic Cells (%) [6]: 74% and 85% | Population Pyknosed Nuclei (%) [6]: 4% and 3% | Total Cell Count [6]: 1426 and 1953 | Population Healthy Nuclei (%) [3]: 84% and 85% | Population Mitotic Cells (%) [3]: 21% | Population Pyknosed Nuclei (%) [3]: 10% and 9% | Total Cell Count [3]: 560 and 607
